This note sets out measurements from ChEMBL document CHEMBL3596113, “Callyaerins from the Marine Sponge Callyspongia aerizusa: Cyclic Peptides with Antitubercular Activity” (J Nat Prod, 2015).

In brackets after ≈: the same amount, converted by molar mass. Bounds are passed on as bounds.

One data set has as its system THP-1. As to the kind of experiment: (§1) Cytotoxicity against human THP1 cells assessed as cell growth inhibition after 48 hrs by resazurin dye reduction method. The class given is cell-based. The note with it: Homo sapiens, THP-1, 48 h. Put shortly: (§2)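 THP-1 human monocytic cells were grown in RPMI 1640 with 10% FBS, and MRC-5 fetal lung fibroblasts in DMEM with 10% FBS, at 37 °C in humidified 5% CO2. About 5 × 10^4 cells per well were exposed to compounds for 48 h, then to resazurin for about 3 h more. Fluorescence was read at ex 540/em 590 nm. Growth was set against uninoculated (0%) and untreated (100%) controls, and IC50 was taken as the concentration giving 50% growth inhibition.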
Background: Alamar Blue is a resazurin reagent that responds to reducing activity.

Data set [1] concerns Mycobacterium tuberculosis. The data set is described as follows: Antitubercular activity against Mycobacterium tuberculosis after 6 days by resazurin dye reduction method. It is filed as functional. The note with it: 144 h; for MIC: read-out: MIC100. Put shortly: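 M. tuberculosis grown aerobically at 37 °C in Middlebrook 7H9 with 0.5% glycerol, 0.05% Tyloxapol, 10% ADS enrichment; log-phase cultures (OD600 ~1) seeded at 1 × 10^5 cells/well, exposed to test substances 6 days. Resazurin added ~8 h, then formalin fixation (5% final); fluorescence ex 540/em 590 nm. Growth relative to rifampicin (0%) and DMSO (100%) controls; MIC90 = 90% growth inhibition.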

The test system of another data set is MRC5. The data set is described as follows: (§3) Cytotoxicity against human MRC5 cells assessed as cell growth inhibition after 48 hrs by resazurin dye reduction method. It is filed as cell-based. The note with it: Homo sapiens, MRC5, 48 h. Summed up:
as §2

Data set [2] can be described thus: as §1. It is filed as cell-based, THP-1. The note with it: human, THP-1 cells. Put shortly:
as §2

Data set [3] in a line: as §3. It is filed as cell-based. The note with it: human, MRC5 cells. Put shortly: as §2

Usually IC50 stands for the concentration at which inhibition is half-maximal. The MIC90 is the lowest concentration that inhibits either 90% of growth or 90% of the strains tested, depending on the study. The low end stands for greater potency, the high end for weaker potency. On to `COC1NC(=O)N/C1=C\[C@@H]1N/C=C(/C(=O)N2CCC[C@H]2C(=O)N[C@@H](CC(C)C)C(=O)N[C@@H](Cc2ccccc2)C(=O)NCC(N)=O)NC(=O)[C@H](C(C)C)NC(=O)[C@@H]2CCCN2C(=O)[C@@H]2CCCN2C(=O)[C@H](CC(C)C)NC(=O)[C@H](CC(C)C)NC(=O)[C@@H]2C[C@@H](O)CN2C1=O` (stereo partly drawn), for which the IC50 in the data set with THP-1 and with MRC5 was over 10 µM each time. Besides, the MIC90 in data set [1] was over 100 µM.

As for `CC[C@H](C)[C@@H]1NC(=O)[C@H](CCC(=O)O)NC(=O)[C@@H]2C[C@@H](O)CN2C(=O)[C@H]([C@@H](C)CC)N/C=C(/C(=O)N2CCC[C@H]2C(=O)N[C@@H](CC(C)C)C(=O)N[C@@H](Cc2ccccc2)C(N)=O)NC(=O)[C@H](CC(C)C)NC(=O)[C@@H]2CCCN2C(=O)[C@@H]2CCCN2C(=O)[C@H](C(C)C)NC1=O`, the IC50 with THP-1 and in the data set on MRC5 was over 10 µM each time. The MIC90 in data set [1] was over 100 µM.

Take `CC[C@H](C)[C@H](NC(=O)[C@H](Cc1ccccc1)NC(=O)[C@@H]1CCCN1C(=O)/C1=C/N[C@@H](Cc2ccccc2)C(=O)N2CCC[C@H]2C(=O)N[C@@H](Cc2ccccc2)C(=O)NCC(=O)N[C@@H](CC(C)C)C(=O)N2CCC[C@H]2C(=O)N2CCC[C@H]2C(=O)N[C@@H](Cc2ccccc2)C(=O)N1)C(=O)N[C@@H](CC(=O)O)C(=O)O`: the IC50 in the data set on THP-1 and with MRC5 was over 10 µM in each case. The same compound yielded an MIC90 in data set [1] of over 100 µM.

As to `CC[C@H](C)[C@H](NC(=O)[C@@H](NC(=O)[C@@H]1CCCN1C(=O)/C1=C/N[C@@H](Cc2ccccc2)C(=O)N2CCC[C@H]2C(=O)N[C@@H](CC(C)C)C(=O)N[C@@H](Cc2ccccc2)C(=O)N2CCC[C@H]2C(=O)N2CCC[C@H]2C(=O)N[C@@H](C(C)C)C(=O)N1)[C@@H](C)CC)C(=O)NCC(N)=O`, the concentration for half-maximal inhibition (IC50) in the data set on THP-1 and in the data set with MRC5 was over 10 µM each time. The MIC90 in data set [1] was over 100 µM.

Turning to `CC(C)C[C@H](NC(=O)[C@@H]1CCCN1C(=O)/C1=C/N[C@@H](CC(C)C)C(=O)N2CCC[C@H]2C(=O)N[C@@H](Cc2ccccc2)C(=O)N[C@@H](Cc2ccccc2)C(=O)N2CCC[C@H]2C(=O)N2CCC[C@H]2C(=O)N[C@@H](C(C)C)C(=O)N1)C(=O)N[C@@H](Cc1ccccc1)C(=O)NCC(N)=O`, the IC50 in the data set on THP-1 and with MRC5 was over 10 µM in each case. The MIC90 in data set [1] was over 100 µM.

What is called IC90 is the point of the concentration-response curve where the effect stands at 90%. For `CC[C@@H](C)[C@@H]1NC(=O)[C@H](C(C)C)NC(=O)[C@@H]2C[C@@H](O)CN2C(=O)[C@H]([C@@H](C)CC)N/C=C(\C(=O)N2CCC[C@H]2C(=O)N[C@H](C(=O)N[C@@H](Cc2ccccc2)C(=O)NCC(N)=O)[C@@H](C)CC)NC(=O)[C@H](CC(C)C)NC(=O)[C@@H]2CCCN2C(=O)[C@@H]2CCCN2C(=O)[C@H](CC(C)C)NC1=O` [CALLYAERIN A], the results for the IC90 at 48 h in data set [2] and in data set [3] were 50 µM and 40 µM, respectively. The concentration for half-maximal inhibition (IC50) was found to be 30 µM with THP-1 and 20 µM in the data set with MRC5. The MIC90 in data set [1] was 2 µM (≈ 2.72 µg/mL). Besides, the MIC in data set [1] is 6 µM (≈ 8.15 µg/mL).

In the case of `CC[C@@H](C)[C@@H]1NC(=O)[C@H]([C@@H](C)CC)NC(=O)[C@@H]2C[C@@H](O)CN2C(=O)[C@H]([C@H](C)CC)N/C=C(\C(=O)N2CCC[C@H]2C(=O)N[C@H](C(=O)N[C@H](C(=O)O)[C@@H](C)CC)[C@@H](C)CC)NC(=O)[C@H](CC(C)C)NC(=O)[C@@H]2CCCN2C(=O)[C@@H]2CCCN2C(=O)[C@H](CC(C)C)NC1=O` [CALLYAERIN B], the IC90 at 48 h in data set [2] was determined as 30 µM; in data set [3] it was 6 µM. For the same compound, the values for the concentration for half-maximal inhibition (IC50) in the data set with THP-1 and in the data set on MRC5 were 5 µM and 2 µM, respectively. The compound also displayed an MIC90 in data set [1] of 5 µM (≈ 6.41 µg/mL). The MIC in data set [1] was 10 µM (≈ 12.8 µg/mL).

With `CC[C@H](C)[C@H](NC(=O)[C@@H](NC(=O)[C@@H]1CCCN1C(=O)/C1=C/N[C@@H](CC(C)C)C(=O)N2CCC[C@H]2C(=O)N[C@@H](Cc2ccccc2)C(=O)N[C@@H](Cc2ccccc2)C(=O)N2CCC[C@H]2C(=O)N2CCC[C@H]2C(=O)N[C@@H](C(C)C)C(=O)N1)[C@@H](C)CC)C(=O)NCC(=O)O` [CALLYAERIN E], the half-inhibitory concentration (IC50) with THP-1 and with MRC5 was over 10 µM each time. Moreover, the MIC90 in data set [1] worked out at 100 µM (≈ 126 µg/mL).

Regarding `CC[C@H](C)[C@H](NC(=O)[C@H](Cc1ccccc1)NC(=O)[C@H](CC(C)C)NC(=O)[C@@H]1CCCN1C(=O)/C1=C\N[C@@H](C(C)C)C(=O)N2CCC[C@H]2C(=O)N[C@@H](C(C)C)C(=O)N[C@@H](Cc2ccccc2)C(=O)N2CCC[C@H]2C(=O)N1)C(=O)O` [CALLYAERIN F], the 50% inhibitory concentration (IC50) with THP-1 and with MRC5 was over 10 µM each time. In addition, in data set [1], the MIC90 stood at 50 µM (≈ 54.8 µg/mL).

For `CC[C@@H](CO)NCCN[C@@H](CC)CO` [ETHAMBUTOL], in data set [1], the MIC90 is 1.25 µM (≈ 0.255 µg/mL) and the MIC was found to be 5 µM (≈ 1.02 µg/mL).

In the case of `NNC(=O)c1ccncc1` [ISONIAZID], in data set [1], the MIC90 turned out to be 0.625 µM (≈ 0.0857 µg/mL) and the MIC came to 1.25 µM (≈ 0.171 µg/mL).

Turning to `CO[C@H]1/C=C/O[C@@]2(C)Oc3c(C)c(O)c4c(O)c(c(/C=N/N5CCN(C)CC5)c(O)c4c3C2=O)NC(=O)/C(C)=C\C=C\[C@H](C)[C@H](O)[C@@H](C)[C@@H](O)[C@@H](C)[C@H](OC(C)=O)[C@@H]1C` [RIFAMPIN], the IC90 at 48 h in data set [2] and in data set [3] was over 100 µM in each case. Besides, the IC50 with THP-1 and with MRC5 was over 100 µM each time. Moreover, the MIC90 in data set [1] was under 0.1 µM. Further, the MIC in data set [1] stood at 0.5 µM (≈ 0.411 µg/mL).
